Assay results reported in ChEMBL document CHEMBL1144418, “Structure-activity relationships of fluorinated lysophosphatidic acid analogues” (J Med Chem, 2005).

Molecular target: T1, Lysophosphatidic acid receptor 3 (Homo sapiens, UniProt Q9UBY5)
T1 sequence (Q9UBY5 whole entry): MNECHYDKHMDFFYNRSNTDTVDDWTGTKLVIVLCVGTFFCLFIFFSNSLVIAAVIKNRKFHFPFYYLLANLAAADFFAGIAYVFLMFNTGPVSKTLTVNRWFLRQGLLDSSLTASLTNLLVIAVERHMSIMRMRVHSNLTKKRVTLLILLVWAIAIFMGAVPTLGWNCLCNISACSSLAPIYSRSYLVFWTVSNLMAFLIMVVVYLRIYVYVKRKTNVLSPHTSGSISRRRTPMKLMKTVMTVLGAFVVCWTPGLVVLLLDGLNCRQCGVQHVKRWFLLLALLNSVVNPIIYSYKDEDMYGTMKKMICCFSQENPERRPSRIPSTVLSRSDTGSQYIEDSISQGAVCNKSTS
Assay: Agonistic activity as increased intracellular calcium level by human LPA3 receptor expressed in Sf9 cells
Assay type: functional
In short: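 Sf9 insect cells infected with baculovirus encoding human LPA3, harvested 48 h post-infection, washed in MES-buffered saline (pH 6.2, 0.1% fatty acid-free BSA, 10 mM CaCl2), loaded with Fura-2 AM 45 min, resuspended at 10^6 cells/mL; ligand-evoked fluorescence at 27 °C in quartz cuvettes, excitation 340/380 nm, emission 500 nm, recorded before and after ligand addition; EC50 from concentration-response.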

Row | Structure (SMILES) | EC50
1 | CCCCCCCCCCCCCCCC(=O)OC[C@H](O)CC(F)P(=O)(O)O (stereo partly drawn) | > 10 µM
2 | CCCCCCCCCCCCCCCC(=O)O[C@H](COP(=O)(O)O)C(F)F | > 10 µM
3 | CCCCCCCC/C=C/CCCCCCCC(=O)OC[C@@H](O)CC(F)P(=O)(O)O (stereo partly drawn) | 0.0005 µM
4 | CCCCCCCCCCCCCCCC(=O)OC(CF)COP(=O)(O)O (single isomer, unassigned) | ~3 µM
5 | CCCCCCCCCCCCCCCC(=O)OC[C@@H](F)COP(=O)(O)O | > 10 µM
6 | CCCCCCCC/C=C/CCCCCCCC(=O)OC[C@H](CC(F)P(=O)(O)O)OC (stereo partly drawn) | 0.02 µM
7 | CCCCCCCC/C=C/CCCCCCCC(=O)OC(CF)COP(=O)(O)O (single isomer, unassigned; form 1) | ~0.01 µM
8 | CCCCCCCC/C=C/CCCCCCCC(=O)OC(CF)COP(=O)(O)O (single isomer, unassigned; form 2) | ~0.2 µM
9 | CCCCCCCC/C=C/CCCCCCCC(=O)O[C@H](COP(=O)(O)O)C(F)F | > 10 µM
10 | CCCCCCCCCCCCCCCC(=O)O[C@H](COC)CC(F)P(=O)(O)O (stereo partly drawn) | ~10 µM
11 | CCCCCCCCCCCCCCCC(=O)O[C@H](COP(=O)(O)O)CC(F)F | > 10 µM
12 | CCCCCCCCCCCCCCCC(=O)OC[C@H](CC(F)P(=O)(O)O)OC (stereo partly drawn) | > 10 µM
13 | CCCCCCCCCCCCCCCC(=O)OCC(O)COP(=O)(O)O (stereo not drawn) [PALMITOYL] | > 10 µM
14 | CCCCCCCC/C=C/CCCCCCCC(=O)O[C@H](COC)CC(F)P(=O)(O)O (stereo partly drawn) | 0.005 µM
15 | CCCCCCCC/C=C/CCCCCCCC(=O)OC[C@H](O)CC(F)P(=O)(O)O (stereo partly drawn) | 0.5 µM
16 | CCCCCCCC/C=C/CCCCCCCC(=O)O[C@H](COP(=O)(O)O)CC(F)F | > 10 µM
17 | CCCCCCCC/C=C/CCCCCCCC(=O)OC[C@@H](O)CC(F)(F)P(=O)(O)O | 0.5 µM
18 | CCCCCCCCCCCCCCCC(=O)OC[C@@H](O)CC(F)P(=O)(O)O (stereo partly drawn) | 0.02 µM
19 | CCCCCCCC/C=C/CCCCCCCC(=O)OC[C@@H](F)COP(=O)(O)O | > 10 µM
20 | CCCCCCCC/C=C/CCCCCCCC(=O)OC[C@H](F)COP(=O)(O)O | ~1 µM
21 | CCCCCCCC/C=C/CCCCCCCC(=O)O[C@H](COC)COP(O)(O)=S | ~5 µM
22 | CCCCCCCC/C=C/CCCCCCCC(=O)OC[C@H](O)CC(F)(F)P(=O)(O)O | ~1 µM
23 | CCCCCCCCCCCCCCCC(=O)OC[C@H](F)COP(=O)(O)O | > 10 µM
